Results: ChEMBL document CHEMBL4261598, “Synthesis of novel mono and bis nitric oxide donors with high cytocompatibility and release activity” (Bioorg Med Chem Lett, 2018)
The source made the active and inactive calls. The rule behind the calls is not given here.

Legend:
Liver = experiment: Induction of NO release in rat liver microsomes assessed as nitrite levels after 10 mins in presence of NADPH and dioxygen by Griess assay; format: functional; conditions: microsome
Summary of the method: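 Amidoximes incubated 10 min with rat liver microsomes and NADPH; supernatant nitrite quantified by Griess assay, expressed as nmol NO2-/mg P450. Background from controls lacking microsomes, amidoxime or NADPH, or with parent nitrile, was subtracted. 4-Chlorobenzamidoxime served as reference. Mean ± SEM of three to five independent experiments.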

VSMC [1] = experiment: (§1) Cytotoxicity against human VSMC assessed as cell viability at 100 uM after 24 hrs by MTT assay; format: cell-based; conditions: vsmc, 24 h, 100 µM
Summary of the method: (§2)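 Human vascular smooth muscle cells incubated 24 h with amidoximes over 0.001 to 100 µM; viability measured (method in Supporting Information). Mean ± SEM of three to four tests, two-way ANOVA.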

VSMC [2] = experiment: Induction of NO release in human VSMC assessed as intracellular S-nitrosothiol level at 100 uM after 1 hr by fluorimetric method; format: functional
Summary of the method: (§3)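 HVSMC seeded in 6-well plates 48 h before, then incubated 1 h at 37°C with compound (mono-amidoximes and GSNO reference 100 µM, bis-amidoxime 50 µM); controls PBS with 0.1% DMSO. Cells washed and lysed, then RSNO and nitrite quantified immediately by fluorometric 2,3-diaminonaphthalene/N2O3 assay giving naphthotriazole (ex 375, em 415 nm). Mean ± SEM, three independent experiments.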

VSMC [3] = experiment: Induction of NO release in human VSMC assessed as intracellular S-nitrosothiol level at 50 uM after 1 hr by fluorimetric method; format: functional; summary of the method: as §3
[4] = as §1; format: cell-based; conditions: VSMC cells, read-out: Activity; summary of the method: as §2

| Structure (SMILES) | Activity (Liver) | Activity (VSMC [1]) | Activity (VSMC [2]) | Activity (VSMC [3]) [µM] | viability at 24 h, 100 µM [4] [%] |
| --- | --- | --- | --- | --- | --- |
| COc1ccc(C(=N)NO)cc1 | 1.5 nmol/mg | Non-Toxic | 0.21 µM |  |  |
| N[C@@H](CCC(=O)N[C@@H](CSN=O)C(=O)NCC(=O)O)C(=O)O |  |  | Active |  |  |
| N/C(CCCCOc1ccccc1)=N\O | Active | Non-Toxic |  |  |  |
| N/C(CCCCOc1ccc(/C(N)=N/O)cc1)=N\O | Active | Non-Toxic |  | 0.17 |  |
| N/C(=N\O)c1ccc(O)cc1 | 2.4 nmol/mg |  | 0.2 µM |  | 74.7 |
| N/C(=N\O)c1ccc(Cl)cc1 | 1.3 nmol/mg |  | 0.03 µM |  |  |
